We go through 34 compounds from ChEMBL document CHEMBL1131003, “Nonsymmetric P2/P2' cyclic urea HIV protease inhibitors. Structure-activity relationship, bioavailability, and resistance profile of monoindazole-substituted P2 analogues” (J Med Chem, 1998).

The test system of one assay is MT2. Briefly: Antiviral potency evaluated by measuring accumulation of viral RNA transcripts 3 days after infection of MT-2 cells with HIV-1 RF. Format: functional. To be noted: Homo sapiens, MT2, 72 h.
In assay [1] the target is Human immunodeficiency virus type 1 protease (Human immunodeficiency virus 1, UniProt Q72874). Briefly: Inhibitory activity against HIV protease. Put shortly:
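Ki for HIV protease, measured by cleavage of a fluorescent substrate with HPLC analysis, following the earlier method.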

Structures are written as SMILES.

The term IC90 denotes the point of the concentration-response curve where the effect stands at 90%. Low readings indicate an effect from little substance, high ones a need for much substance. As usually defined, the Ki is a dissociation constant, usually derived from enzyme kinetics or from competition with a known ligand. Low values mean tighter binding, high ones weaker binding.

The compound `Nc1ccc(CN2C(=O)N(Cc3ccc4[nH]ncc4c3)[C@H](Cc3ccccc3)[C@H](O)[C@@H](O)[C@H]2Cc2ccccc2)cc1-n1ccnn1` registered an IC90 with MT2 of 38 nM. Also, the Ki in assay [1] stood at 0.034 nM.

Regarding `CN(C)c1cccc(CN2C(=O)N(Cc3ccc4[nH]ncc4c3)[C@H](Cc3ccccc3)[C@H](O)[C@@H](O)[C@H]2Cc2ccccc2)c1`, the 90% effect level in the assay on MT2 (IC90) was put at 39 nM. Affinity in assay [1] was put at a Ki of 0.23 nM. In the same order, the values of `O=C1N(Cc2cccc(O)c2)[C@H](Cc2ccccc2)[C@H](O)[C@@H](O)[C@@H](Cc2ccccc2)N1Cc1ccc2[nH]ncc2c1` are 36 nM and 0.045 nM. Consider `O=C1N(Cc2ccc3ccccc3c2)[C@H](Cc2ccccc2)[C@H](O)[C@@H](O)[C@@H](Cc2ccccc2)N1Cc1ccc2ccccc2c1`, for which the IC90 in the assay with MT2 stood at 3900 nM. On the same count and under the same terms, to `NC(=O)c1cccc(CN2C(=O)N(Cc3cccc(C(N)=O)c3)[C@H](Cc3ccccc3)[C@H](O)[C@H]2CCc2ccccc2)c1` belongs 35 nM.

Consider `O=C(Cn1ccnn1)c1cccc(CN2C(=O)N(Cc3ccc4[nH]ncc4c3)[C@H](Cc3ccccc3)[C@H](O)[C@@H](O)[C@H]2Cc2ccccc2)c1`, for which, in the assay on MT2, the IC90 turned out to be 30 nM. In assay [1], this compound gave a Ki of 0.021 nM. In the same order, the values of `O=C1N(Cc2cccc(Cn3cccn3)c2)[C@H](Cc2ccccc2)[C@H](O)[C@@H](O)[C@@H](Cc2ccccc2)N1Cc1ccc2[nH]ncc2c1` are 46 nM and 0.17 nM. The corresponding values for `Nc1ccc(CN2C(=O)N(Cc3ccc4[nH]ncc4c3)[C@H](Cc3ccccc3)[C@H](O)[C@@H](O)[C@H]2Cc2ccccc2)cc1-n1nccn1` are 12 nM and 0.059 nM.

`O=C(Nc1ccccn1)c1cccc(CN2C(=O)N(Cc3ccc4[nH]ncc4c3)[C@H](Cc3ccccc3)[C@H](O)[C@@H](O)[C@H]2Cc2ccccc2)c1` returned an IC90 in the assay with MT2 of 5 nM. In assay [1], this compound gave a Ki of 0.051 nM.

On to `O=C1N(Cc2ccc3[nH]ncc3c2)[C@H](Cc2ccccc2)[C@H](O)[C@@H](O)[C@@H](Cc2ccccc2)N1Cc1ccc2[nH]ncc2c1`, for which the IC90 in the assay with MT2 worked out at 7 nM. The same measure, in the same setting: to `O=C(Nc1nc2ccccc2[nH]1)c1cccc(CN2C(=O)N(Cc3cccc(C(=O)Nc4nc5ccccc5[nH]4)c3)[C@H](Cc3ccccc3)[C@H](O)[C@@H](O)[C@H]2Cc2ccccc2)c1` belongs 5.1 nM. Consider `O=C(Cn1nccn1)c1cccc(CN2C(=O)N(Cc3ccc4[nH]ncc4c3)[C@H](Cc3ccccc3)[C@H](O)[C@@H](O)[C@H]2Cc2ccccc2)c1`, for which it took 15 nM to reach the 90% level with MT2 (IC90). Besides, in assay [1], affinity was put at a Ki of 0.046 nM. For the compound `O=C(Nc1ccccn1)c1cccc(CN2C(=O)N(Cc3cccc(C(=O)Nc4ccccn4)c3)[C@H](Cc3ccccc3)[C@H](O)[C@@H](O)[C@H]2Cc2ccccc2)c1`, the IC90 in the assay with MT2 was determined as 2.8 nM. The same measure, in the same setting: to `CCNC(=O)c1cccc(CN2C(=O)N(Cc3cccc(C(=O)NCC)c3)[C@H](Cc3ccccc3)[C@H](O)[C@@H](O)[C@H]2Cc2ccccc2)c1` belongs 138 nM. Take `O=C1N(Cc2cccc(Cn3cncn3)c2)[C@H](Cc2ccccc2)[C@H](O)[C@@H](O)[C@@H](Cc2ccccc2)N1Cc1ccc2[nH]ncc2c1`: it took 35 nM to reach the 90% level with MT2 (IC90). Moreover, the affinity in assay [1] corresponds to a Ki of 0.054 nM. In the same order, the values of `COC(=O)Cc1cccc(CN2C(=O)N(Cc3ccc4[nH]ncc4c3)[C@H](Cc3ccccc3)[C@H](O)[C@@H](O)[C@H]2Cc2ccccc2)c1` are 32 nM and 0.11 nM.

Compound `Cc1ccc(CN2C(=O)N(Cc3ccc4[nH]ncc4c3)[C@H](Cc3ccccc3)[C@H](O)[C@@H](O)[C@H]2Cc2ccccc2)cc1N` showed an IC90 in the assay on MT2 of 15 nM. Besides, affinity in assay [1] was put at a Ki of 0.05 nM. `O=C1N(Cc2ccc3[nH]ncc3c2)[C@H](CCc2ccccc2)[C@@H](O)[C@@H](Cc2ccccc2)N1Cc1ccc2[nH]ncc2c1` came in with an IC90 in the assay with MT2 of 6 nM. Further, the affinity in assay [1], expressed as Ki, was 0.023 nM. The compound `CNC(=O)c1cccc(CN2C(=O)N(Cc3cccc(C(=O)NC)c3)[C@H](Cc3ccccc3)[C@H](O)[C@@H](O)[C@H]2Cc2ccccc2)c1` returned an IC90 in the assay on MT2 of 81 nM.

Compound `O=C(Cn1cccn1)c1cccc(CN2C(=O)N(Cc3ccc4[nH]ncc4c3)[C@H](Cc3ccccc3)[C@H](O)[C@@H](O)[C@H]2Cc2ccccc2)c1` had an IC90 with MT2 of 15 nM. In assay [1], this compound had an inhibition constant Ki of 0.063 nM. Consider `NC(=O)c1cccc(CN2C(=O)N(Cc3cccc(C(N)=O)c3)[C@H](Cc3ccccc3)[C@H](O)[C@@H](O)[C@H]2Cc2ccccc2)c1`, for which it took 709 nM to reach the 90% level in the assay with MT2 (IC90). Same read-out and setting: to `N=C(NO)c1cccc(CN2C(=O)N(Cc3cccc(/C(N)=N/O)c3)[C@H](CCc3ccccc3)[C@@H](O)[C@H]2Cc2ccccc2)c1` belongs 49 nM.

With `O=C1N(Cc2cccc(CCO)c2)[C@H](Cc2ccccc2)[C@H](O)[C@@H](O)[C@@H](Cc2ccccc2)N1Cc1ccc2[nH]ncc2c1`, the IC90 with MT2 was determined as 17 nM. Further, the affinity in assay [1], expressed as Ki, was 0.05 nM.

`O=C1N(Cc2cccc(Cn3ccnn3)c2)[C@H](Cc2ccccc2)[C@H](O)[C@@H](O)[C@@H](Cc2ccccc2)N1Cc1ccc2[nH]ncc2c1` registered an IC90 in the assay on MT2 of 30 nM. The compound also gave a Ki in assay [1] of 0.11 nM. The corresponding values for `NC(=O)c1cc(CN2C(=O)N(Cc3ccc4[nH]ncc4c3)[C@H](Cc3ccccc3)[C@H](O)[C@@H](O)[C@H]2Cc2ccccc2)ccc1F` are 14 nM and 0.018 nM. `O=C(Nc1nccs1)c1cccc(CN2C(=O)N(Cc3cccc(C(=O)Nc4nccs4)c3)[C@H](Cc3ccccc3)[C@H](O)[C@@H](O)[C@H]2Cc2ccccc2)c1` had an IC90 in the assay with MT2 of 4.2 nM. This counts as single-digit nanomolar.

The compound `Nc1cc(CN2C(=O)N(Cc3ccc4[nH]ncc4c3)[C@H](Cc3ccccc3)[C@H](O)[C@@H](O)[C@H]2Cc2ccccc2)ccc1F` yielded an IC90 in the assay on MT2 of 14 nM. The same compound registered a Ki in assay [1] of 0.018 nM. The corresponding values for `O=C(Cc1cccs1)c1cccc(CN2C(=O)N(Cc3ccc4[nH]ncc4c3)[C@H](Cc3ccccc3)[C@H](O)[C@@H](O)[C@H]2Cc2ccccc2)c1` are 18 nM and 0.23 nM. The corresponding values for `Cc1cccc(NC(=O)c2cccc(CN3C(=O)N(Cc4ccc5[nH]ncc5c4)[C@H](Cc4ccccc4)[C@H](O)[C@@H](O)[C@H]3Cc3ccccc3)c2)n1` are 3 nM and 0.04 nM. For `O=C1N[C@H](Cc2ccccc2)[C@H](O)[C@@H](O)[C@@H](Cc2ccccc2)N1Cc1ccc2[nH]ncc2c1`, in the assay on MT2, the 90% effect level (IC90) was put at 550 nM. That is a sub-micromolar value.

For `O=C1N(Cc2ccc(F)c(NCc3nc4ccccc4[nH]3)c2)[C@H](Cc2ccccc2)[C@H](O)[C@@H](O)[C@@H](Cc2ccccc2)N1Cc1ccc2[nH]ncc2c1`, in the assay on MT2, the IC90 is 30 nM. The compound also gave a Ki in assay [1] of 0.028 nM. In the same order, the values of `Nc1ccc(CN2C(=O)N(Cc3ccc4[nH]ncc4c3)[C@H](Cc3ccccc3)[C@H](O)[C@@H](O)[C@H]2Cc2ccccc2)cc1F` are 7 nM and 0.036 nM. The corresponding values for `O=C1N(Cc2cccc(Cn3nccn3)c2)[C@H](Cc2ccccc2)[C@H](O)[C@@H](O)[C@@H](Cc2ccccc2)N1Cc1ccc2[nH]ncc2c1` are 32 nM and 0.081 nM. In the same order, the values of `O=C(O)c1cccc(CN2C(=O)N(Cc3ccc4[nH]ncc4c3)[C@H](Cc3ccccc3)[C@H](O)[C@@H](O)[C@H]2Cc2ccccc2)c1` are 750 nM and 0.049 nM.
